Data on 18 molecules can be found in ChEMBL document CHEMBL4732036, “Phenyl bioisosteres in medicinal chemistry: discovery of novel gamma-secretase modulators as a potential treatment for Alzheimer''s disease” (RSC Med Chem, 2021).

Structures are written as SMILES. In brackets after ≈: the same amount, converted by molar mass. A value given as a limit tells only on which side of the number the result lay.

Series [1] can be described thus: Distribution coefficient between 1-octanol and phosphate buffer, logD of the compound after 24 hrs by shake flask assay. The format is physicochemical. To be noted: 1-octanol/phosphate buffer. A digest of the protocol: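 CAMDIS high-throughput shake-flask method. PVDF membranes impregnated with 1-octanol are dipped in 25 mM phosphate buffer, pH 7.4, containing the compound, then shaken 24 h at 23 °C. Remaining aqueous concentration measured by LC/MS. logD calculated from the aqueous concentration with and without octanol impregnation, and the phase ratio.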

Series [2] is described as follows: Solubility of compound in PBS buffer at pH 6.5 incubated for over night by HPLC-UV based LYSA assay. The format is physicochemical. In outline:
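Duplicate samples from 10 mM DMSO stocks. DMSO evaporated, residue dissolved in 0.05 M phosphate buffer, pH 6.5, stirred 1 h, shaken 2 h, left overnight, then filtered. Filtrate and its 1/10 dilution measured by direct UV or HPLC-UV against a four-point calibration curve.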

Another series deals with Gamma-secretase. In words: Modulatory activity of gamma secretase in human H4 cells overexpressing human APP695 K595N/M596L mutant assessed as decrease in amyloidbeta42 levels at 24 hrs by Alphalisa method. The class given is cell-based. In outline:
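H4 neuroglioma cells stably expressing APP695 Swedish mutant, in IMDM with 10% FCS and […] hygromycin B, at 37 °C, 5% CO2. Compounds added 3-4 h after plating and incubated 24 h, typically 4 µM down to 0.0013 µM in half-log steps (8 points), final Me2SO 0.4%. Secreted Aβ in supernatant quantified by AlphaLisa (3 h antibody mix, then donor beads 30 min, RT). IC50 by nonlinear regression.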

In the case of `Cc1nnc(C23CC(Nc4nc(Oc5cccc(Cl)c5)n(C(C)C)n4)(C2)C3)o1`, the logD at 24 h in series [1] amounted to 4.1. In series [2], this molecule returned a solubility at 12 h of 88 µg/mL (≈ 220 µM). The IC50 at Gamma-secretase came out at 214 nM.
For `Cc1nnc(C23CC(Nc4nc5n(n4)CCCN5c4ccc(OC(F)(F)F)cc4)(C2)C3)o1` the same measures were 2.8, 3.2 µg/mL (≈ 7.15 µM) and 587 nM.
The corresponding values for `Cc1nnc(C23CC(Nc4nc5n(n4)CCCN5c4cccc(Cl)c4)(C2)C3)o1` are 2.4, 167 µg/mL (≈ 420 µM) and 777 nM.
For `Cc1nnc(N2CC3CCC(C2)C3Nc2nc3n(n2)CCCN3c2cccc(Cl)c2)o1` (centres undefined) the same measures were 2.7, 233 µg/mL (≈ 528 µM) and 34 nM.
`Cc1nnc(-c2ccc(Nc3nc4n(n3)CCCN4c3cccc(Cl)c3)cc2)o1`: in series [1], the logD at 24 h stood at 3.2. In series [2], this molecule registered a solubility at 12 h below 0.1 µg/mL. In addition, the IC50 at Gamma-secretase came to 95 nM.
For `Cc1nnc(C23CCC(Nc4nc(Oc5cccc(Cl)c5)n(C(C)C)n4)(CC2)CC3)o1` the same measures were 4.1, 15 µg/mL (≈ 33.9 µM) and 118 nM.
The corresponding values for `Cc1nnc(N2CC3CCC(C2)C3Nc2nc3n(n2)CCCN3c2ccc(OC(F)(F)F)cc2)o1` (centres undefined) are 3.5, 106 µg/mL (≈ 216 µM) and 46 nM.
The corresponding values for `Cc1nnc(C23CCC(Nc4nc(Cc5ccc(Cl)cc5)cc(C(C)(C)O)n4)(CC2)CC3)o1` are above 4, below 0.1 µg/mL and 146 nM.
On to `Cc1cc(C23CC(Nc4nc5n(n4)CCCC[C@H]5c4ccc(F)c(F)c4F)(C2)C3)ncn1`, for which the logD at 24 h in series [1] amounted to 3.8. In addition, the concentration in solution in series [2] (solubility at 12 h) was 1 µg/mL (≈ 2.27 µM). On Gamma-secretase, the IC50 came to 11 nM.
For `Cc1nnc(C23CCC(Nc4nc5n(n4)CCCN5c4ccc(OC(F)(F)F)cc4)(CC2)CC3)o1` the same measures were 3.7, 0.4 µg/mL (≈ 0.817 µM) and 21 nM.
The corresponding values for `Cc1nnc(C23CC(Nc4nc(Cc5ccc(Cl)cc5)cc(C(C)(C)O)n4)(C2)C3)o1` are 4, 11 µg/mL (≈ 25.8 µM) and 520 nM.
The corresponding values for `Cc1nnc(N2CC3CCC(C2)C3Nc2nc(Cc3ccc(Cl)cc3)cc(C(C)(C)O)n2)o1` (centres undefined) are 4, 18 µg/mL (≈ 38.4 µM) and 38 nM.
`Cc1nnc(-c2ccc(Nc3nc(Cc4ccc(Cl)cc4)cc(C(C)(C)O)n3)cc2)o1` yielded a logD at 24 h in series [1] above 4. In series [2], this molecule registered a solubility at 12 h below 0.1 µg/mL. On Gamma-secretase, the IC50 came to 478 nM.
In series [1], `Cc1nnc(-c2ccc(Nc3nc(Oc4cccc(Cl)c4)n(C(C)C)n3)cc2)o1` returned a logD at 24 h above 4. Moreover, the solubility at 12 h in series [2] is below 0.1 µg/mL. Also, the IC50 at Gamma-secretase is 510 nM.
The corresponding values for `Cc1nnc(N2CC3CCC(C2)C3Nc2nc(Oc3cccc(Cl)c3)n(C(C)C)n2)o1` (centres undefined) are 3.6, 104 µg/mL (≈ 234 µM) and 42 nM.
In turn, `Cc1nnc(-c2ccc(Nc3nc4n(n3)CCCN4c3ccc(OC(F)(F)F)cc3)cc2)o1` yielded a logD at 24 h in series [1] above 4. In series [2], this molecule had a solubility at 12 h below 0.1 µg/mL. Also, the IC50 on Gamma-secretase was 227 nM.
On to `Cc1nnc(C23CCC(Nc4nc5n(n4)CCCN5c4cccc(Cl)c4)(CC2)CC3)o1`, for which the logD at 24 h in series [1] is 3.1. In addition, the concentration in solution in series [2] (solubility at 12 h) was 132 µg/mL (≈ 300 µM). The IC50 at Gamma-secretase stood at 114 nM.
The molecule `Cc1cc(N2CC3CCC(C2)C3Nc2nc3n(n2)CCCC[C@H]3c2ccc(F)c(F)c2F)ncn1` (some centres undefined) came in with a logD at 24 h in series [1] of 3.4. This molecule also yielded a solubility at 12 h in series [2] of 7 µg/mL (≈ 14.5 µM). In addition, the IC50 at Gamma-secretase came out at 17 nM.

One may read the logD as the decadic logarithm of the distribution of all forms, ionised or not, between an organic phase and buffer at a given pH. A high value points to a more lipophilic compound. As a reminder, the solubility is the concentration that dissolves in the medium under given conditions. A high value points to much dissolved substance. The term IC50 denotes the concentration that gives 50% inhibition.
